Data set [1] has as its target T1, Tyrosine-protein phosphatase non-receptor type 2 (Homo sapiens, UniProt P17706).
T1 sequence (P17706 whole entry): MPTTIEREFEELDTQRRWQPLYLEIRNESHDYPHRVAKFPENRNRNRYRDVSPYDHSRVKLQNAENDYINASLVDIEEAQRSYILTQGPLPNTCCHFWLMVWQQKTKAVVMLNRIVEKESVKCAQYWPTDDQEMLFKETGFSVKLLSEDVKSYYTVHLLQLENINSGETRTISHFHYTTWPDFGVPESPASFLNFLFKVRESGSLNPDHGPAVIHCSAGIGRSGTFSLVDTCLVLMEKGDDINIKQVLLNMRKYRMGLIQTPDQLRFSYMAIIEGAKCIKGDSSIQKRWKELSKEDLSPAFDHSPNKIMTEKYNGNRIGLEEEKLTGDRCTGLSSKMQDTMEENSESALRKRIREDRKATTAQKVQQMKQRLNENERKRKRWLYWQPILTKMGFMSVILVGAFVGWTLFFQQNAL
The data set is described as follows: Inhibition of T cell protein tyrosine phosphatase (TC-PTP) at pH 7.0. The format is single protein. A digest of the protocol: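 Ki from a pNPP hydrolysis assay with recombinant TC-PTP, run at pH 7.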

In data set [2] the target is T2, Tyrosine-protein phosphatase non-receptor type 1 (Homo sapiens, UniProt P18031).
T2 sequence (P18031 whole entry): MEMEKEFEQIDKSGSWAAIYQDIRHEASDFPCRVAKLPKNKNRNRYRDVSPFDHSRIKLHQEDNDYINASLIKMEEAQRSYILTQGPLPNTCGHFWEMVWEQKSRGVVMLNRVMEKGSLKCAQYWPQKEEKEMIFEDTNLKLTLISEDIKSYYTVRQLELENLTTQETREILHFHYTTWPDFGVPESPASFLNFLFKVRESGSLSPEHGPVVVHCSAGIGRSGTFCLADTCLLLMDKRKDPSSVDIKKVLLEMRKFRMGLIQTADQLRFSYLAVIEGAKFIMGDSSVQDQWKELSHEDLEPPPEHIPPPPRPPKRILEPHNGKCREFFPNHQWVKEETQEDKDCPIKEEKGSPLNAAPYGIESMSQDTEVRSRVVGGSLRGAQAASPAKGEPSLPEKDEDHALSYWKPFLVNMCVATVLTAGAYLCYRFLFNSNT
Briefly: Inhibition of human recombinant Protein-tyrosine phosphatase 1B. A digest of the protocol:
(§1)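 Enzyme is a soluble recombinant human PTP1B (residues 1–321). Ki is measured at pH 5.5 with p-nitrophenyl phosphate (pNPP) as substrate.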

Data set [3] addresses T2, Tyrosine-protein phosphatase non-receptor type 1. The data set is described as follows: Inhibitory effect against recombinant human protein-tyrosine phosphatase 1B (PTP1B), using p-nitrophenyl phosphate substrate at pH 5.5.
In data set [4] the target is Receptor-type tyrosine-protein phosphatase F (Homo sapiens, UniProt P10586). The data set is described as follows: Inhibitory effect against protein-tyrosine phosphatase Lar, using p-nitrophenyl phosphate as substrate at pH 5.5.
Sequence of Receptor-type tyrosine-protein phosphatase F (P10586 whole entry): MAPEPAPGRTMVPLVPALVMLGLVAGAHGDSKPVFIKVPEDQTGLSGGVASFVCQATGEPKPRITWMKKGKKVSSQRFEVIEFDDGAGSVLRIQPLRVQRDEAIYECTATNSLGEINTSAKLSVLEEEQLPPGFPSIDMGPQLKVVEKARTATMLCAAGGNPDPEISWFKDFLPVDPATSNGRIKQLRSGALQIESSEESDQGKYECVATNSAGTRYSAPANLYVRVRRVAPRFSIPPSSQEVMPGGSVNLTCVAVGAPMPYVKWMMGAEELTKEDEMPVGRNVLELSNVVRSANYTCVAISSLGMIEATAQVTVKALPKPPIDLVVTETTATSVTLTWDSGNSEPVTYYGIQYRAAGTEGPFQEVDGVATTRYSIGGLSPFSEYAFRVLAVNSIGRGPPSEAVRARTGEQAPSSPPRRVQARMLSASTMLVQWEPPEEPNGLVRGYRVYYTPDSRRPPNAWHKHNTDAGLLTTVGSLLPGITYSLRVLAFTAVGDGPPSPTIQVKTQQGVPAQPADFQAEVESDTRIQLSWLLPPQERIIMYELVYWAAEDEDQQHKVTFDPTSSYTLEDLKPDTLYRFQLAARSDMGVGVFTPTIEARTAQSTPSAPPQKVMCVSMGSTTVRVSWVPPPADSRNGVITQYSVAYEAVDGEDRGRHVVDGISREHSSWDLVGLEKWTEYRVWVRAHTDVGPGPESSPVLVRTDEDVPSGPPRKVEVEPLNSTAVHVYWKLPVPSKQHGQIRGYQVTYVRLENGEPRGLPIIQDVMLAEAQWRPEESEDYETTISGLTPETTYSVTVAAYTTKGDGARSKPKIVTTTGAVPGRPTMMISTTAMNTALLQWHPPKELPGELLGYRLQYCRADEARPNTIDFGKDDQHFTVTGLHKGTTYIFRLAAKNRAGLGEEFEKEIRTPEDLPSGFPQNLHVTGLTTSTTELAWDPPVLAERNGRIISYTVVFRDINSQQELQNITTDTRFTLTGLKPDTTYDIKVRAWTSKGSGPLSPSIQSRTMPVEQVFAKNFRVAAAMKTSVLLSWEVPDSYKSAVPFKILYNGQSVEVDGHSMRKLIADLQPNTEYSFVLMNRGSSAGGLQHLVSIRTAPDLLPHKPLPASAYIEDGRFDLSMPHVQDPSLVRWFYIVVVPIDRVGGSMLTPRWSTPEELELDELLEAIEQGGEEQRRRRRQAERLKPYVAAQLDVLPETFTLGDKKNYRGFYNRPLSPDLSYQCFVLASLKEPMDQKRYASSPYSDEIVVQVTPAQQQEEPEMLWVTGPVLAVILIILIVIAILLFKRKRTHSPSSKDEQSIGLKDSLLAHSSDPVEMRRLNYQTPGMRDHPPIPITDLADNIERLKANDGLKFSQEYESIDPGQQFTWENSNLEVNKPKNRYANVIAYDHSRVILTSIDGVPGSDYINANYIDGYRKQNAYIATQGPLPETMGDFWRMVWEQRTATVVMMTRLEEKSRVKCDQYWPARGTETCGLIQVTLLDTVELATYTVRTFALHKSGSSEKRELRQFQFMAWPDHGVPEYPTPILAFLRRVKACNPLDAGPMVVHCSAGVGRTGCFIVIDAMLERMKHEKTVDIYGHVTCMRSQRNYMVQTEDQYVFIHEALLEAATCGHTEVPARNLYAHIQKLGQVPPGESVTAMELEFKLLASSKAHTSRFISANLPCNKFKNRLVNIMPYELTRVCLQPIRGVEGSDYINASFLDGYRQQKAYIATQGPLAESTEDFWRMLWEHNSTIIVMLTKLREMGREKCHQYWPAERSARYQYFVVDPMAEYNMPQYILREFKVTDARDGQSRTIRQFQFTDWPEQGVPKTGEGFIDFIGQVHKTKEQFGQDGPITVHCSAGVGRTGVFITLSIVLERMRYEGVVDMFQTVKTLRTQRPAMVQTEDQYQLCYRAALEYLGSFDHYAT
In data set [5] the target is Receptor-type tyrosine-protein phosphatase alpha (Homo sapiens, UniProt P18433). Briefly: Inhibitory effect against human protein-tyrosine phosphatase alpha (PTPalpha), using p-nitrophenyl phosphate substrate at pH 5.5. The procedure, abridged: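 Ki from pNPP hydrolysis assays at pH 5.5 with recombinant PTPα or LAR.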
Sequence of Receptor-type tyrosine-protein phosphatase alpha (P18433 whole entry): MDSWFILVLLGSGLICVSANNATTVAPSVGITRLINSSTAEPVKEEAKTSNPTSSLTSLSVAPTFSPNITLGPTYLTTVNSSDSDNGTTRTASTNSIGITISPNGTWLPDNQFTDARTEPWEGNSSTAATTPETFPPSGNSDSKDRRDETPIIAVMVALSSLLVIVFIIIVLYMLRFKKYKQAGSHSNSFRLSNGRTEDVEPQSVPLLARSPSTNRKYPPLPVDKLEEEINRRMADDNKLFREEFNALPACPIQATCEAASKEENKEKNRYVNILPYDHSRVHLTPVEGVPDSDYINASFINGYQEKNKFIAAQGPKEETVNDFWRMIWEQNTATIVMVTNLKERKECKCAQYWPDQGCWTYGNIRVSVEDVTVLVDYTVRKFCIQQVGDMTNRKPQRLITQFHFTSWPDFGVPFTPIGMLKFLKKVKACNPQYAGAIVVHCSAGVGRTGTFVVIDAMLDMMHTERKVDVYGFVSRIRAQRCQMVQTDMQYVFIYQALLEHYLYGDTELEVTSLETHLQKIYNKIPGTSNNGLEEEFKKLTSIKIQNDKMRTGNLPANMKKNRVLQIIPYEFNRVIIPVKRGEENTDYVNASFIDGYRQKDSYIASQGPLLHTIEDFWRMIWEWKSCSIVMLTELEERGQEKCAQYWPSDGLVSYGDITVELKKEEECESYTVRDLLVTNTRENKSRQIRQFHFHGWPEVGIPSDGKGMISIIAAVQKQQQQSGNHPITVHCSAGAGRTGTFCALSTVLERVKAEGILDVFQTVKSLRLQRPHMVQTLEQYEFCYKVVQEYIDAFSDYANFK
Data set [6] has as its target T2, Tyrosine-protein phosphatase non-receptor type 1. The data set is described as follows: Inhibitory effect against recombinant human PTP1B (Protein Tyrosine phosphatase 1B) using p-nitrophenyl phosphate substrate at pH 5.5. The procedure, abridged:
as §1

Data set [7] can be described thus: Pharmacokinetic Parameter t1/2 was reported for Protein Tyrosine Phosphatase 1B. The data set is classed as ADME, organism-based. To be noted: in vivo.
The nature of data set [8]: Pharmacokinetic Parameter clearance was reported for Protein Tyrosine Phosphatase 1B. As to conditions: in vivo. The format is ADME, organism-based.
Data set [9] can be described thus: Oral bioavailability. As to conditions: eutheria, in vivo, read-out: f (po). The format is ADME, organism-based.
Data set [10] has as its target T2, Tyrosine-protein phosphatase non-receptor type 1. Briefly: Inhibitory effect against recombinant human Protein-tyrosine phosphatase 1B (PTP1B) using p-nitrophenyl phosphate substrate at pH 5.5;ND is not determined. The procedure, abridged: as §1

pKi: −log10 of the molar value.

Turning to `CN1CCc2c(sc(NC(=O)C(=O)O)c2C(=O)O)C1`, the pKi in [1] was 4.66; in data set [2] it was 4.96; in [3] it was 6.00.
As to `O=C(O)C(=O)Nc1sc2c(c1C(=O)O)CCN(Cc1ccc3ccccc3n1)C2`, the pKi in data set [2] was 4.54; in [3] it was 5.74.
For the compound `O=C(O)C(=O)Nc1sc2c(c1C(=O)O)CCN(CCc1ccccn1)C2`, the figures for the negative logarithm of the Ki (pKi) in data set [1] and in data set [2] were 4.72 and 4.92, respectively.
In the case of `O=C(O)C(=O)Nc1cc(-c2ccccc2)sc1C(=O)O`, the pKi in [4] was 4.05; in [3], 4.89; in data set [5] it was 3.60.
`COc1cccc(CN2CCc3c(sc(NC(=O)C(=O)O)c3C(=O)O)C2)c1`: the results for the pKi in [2] and in [3] were 5.08 and 6.15, respectively.
In the case of `O=C1CCc2c(sc(NC(=O)C(=O)O)c2C(=O)O)C1`, the pKi in [3] was 5.89; in data set [5], 4.28.
Consider `O=C(O)C(=O)Nc1sc2c(c1C(=O)O)CCN(CCC(c1ccccc1)c1ccccc1)C2`, for which the negative logarithm of the Ki (pKi) in data set [2] is 5.23.
As to `O=C(O)C(=O)Nc1sc2c(c1C(=O)O)CCCCC2`, the pKi in data set [4] was 3.40; in data set [3] it was 4.92; in data set [5], 3.49.
For the compound `O=C(O)C(=O)Nc1sc2c(c1C(=O)O)CCCC2`, the pKi in data set [4] was 3.39; in data set [5] it was 3.54.
In the case of `O=C(O)C(=O)Nc1sc2c(c1C(=O)O)CCN(Cc1ccncc1)C2`, the figures for the negative-log Ki (pKi) in [2] and in [3] were 4.92 and 5.96, respectively.
In the case of `O=C(O)COc1ccc(-c2cc(NC(=O)C(=O)O)c(C(=O)O)s2)cc1`, the pKi in [4] was 4.30; in [3] it was 5.60; in [5], 3.70.
Turning to `O=C(O)C(=O)Nc1sc2c(c1C(=O)O)CCN(Cc1ccccn1)C2`, the pKi is 4.32 in [1], 4.64 in [2] and 6.00 in data set [3].
Turning to `O=C(O)C(=O)Nc1cnccc1C(=O)O`, the pKi is below 2.70 in data set [4], 3.80 in data set [3] and 3.00 in data set [5].
As to `O=C(O)C(=O)Nc1sc2c(c1C(=O)O)CCN(CCc1ccc(OCc3ccccc3)cc1)C2`, the results for the negative-log Ki (pKi) in data set [1] and in data set [2] were 5.00 and 4.82, respectively.
With `O=C(O)C(=O)Nc1cc(-c2ccsc2)sc1C(=O)O`, the results for the pKi in data set [4], in data set [3] and in [5] were 4.05, 4.96 and 3.70, respectively.
For `O=C(O)C(=O)Nc1cc(-c2ccc(Oc3ccccc3)cc2)sc1C(=O)O`, the pKi in [3] is 4.59; in data set [5], 4.03.
For `Cc1cccc(C(=O)O)c1NC(=O)C(=O)O`, the pKi was below 2.70 in [4], 2.96 in data set [6] and below 2.70 in [5].
Take `O=C(O)C(=O)Nc1sc2c(c1C(=O)O)CCOC2`: the half-life in data set [7] was 1.3 h. The same compound returned a clearance in data set [8] of 17 mL/min/kg. In [9], the bioavailability was found to be 85%. In data set [5], this compound showed a pKi of 3.77.
For the compound `O=C(O)C(=O)Nc1sc2c(c1C(=O)O)CCN(Cc1ccccc1)C2`, the values for the negative logarithm of the Ki (pKi) in data set [1], in data set [2] and in [3] were 4.62, 4.85 and 6.00, respectively.
Regarding `COc1cccc(-c2cc(NC(=O)C(=O)O)c(C(=O)O)s2)c1`, the negative-log Ki (pKi) in data set [3] was 4.92; in data set [5], 3.28.
Regarding `O=C(O)C(=O)Nc1cscc1C(=O)O`, the negative-log Ki (pKi) in data set [10] is 4.12.
Turning to `O=C(O)C(=O)Nc1ccccc1C(=O)O`, the negative-log Ki (pKi) in data set [4] was below 2.70; in data set [5], 3.06.
As for `O=C(O)C(=O)Nc1sc2c(c1C(=O)O)CCN(CCc1cccc3ccccc13)C2`, the negative-log Ki (pKi) in data set [1] and in data set [2] was 4.96 throughout.
Take `O=C(O)C(=O)Nc1sc2c(c1C(=O)O)CCN(CCc1ccc(-c3ccccc3)cc1)C2`: the negative logarithm of the Ki (pKi) was 4.92 in [1] and 5.10 in [2].
As for `O=C(O)C(=O)Nc1sc2c(c1C(=O)O)CCC(O)C2` (centres undefined), the pKi in data set [3] was 5.70; in data set [5], 3.67.
In the case of `O=C(O)C(=O)Nc1sc2c(c1C(=O)O)CC[S+]([O-])C2` (centres undefined), the figures for the negative logarithm of the Ki (pKi) in data set [3] and in data set [5] were 5.29 and 3.44, respectively.
Regarding `O=C(O)C(=O)Nc1sc2c(c1C(=O)O)CCSC2`, the values for the pKi in data set [3] and in data set [5] were 5.08 and 4.00, respectively.
For `O=C(O)C(=O)Nc1sc2c(c1C(=O)O)CCC2`, the pKi in data set [4] is 3.05; in data set [3], 4.92; in [5], 3.47.
Regarding `COc1cc(OC)cc(-c2cc(NC(=O)C(=O)O)c(C(=O)O)s2)c1`, the negative logarithm of the Ki (pKi) in data set [3] is 5.10; in [5] it was 2.75.
`Nc1cccc(-c2cc(NC(=O)C(=O)O)c(C(=O)O)s2)c1`: the pKi was 3.95 in data set [4], 5.21 in data set [3] and 3.60 in data set [5].
Take `O=C(O)C(=O)Nc1cc(-c2ccc(Cl)cc2)sc1C(=O)O`: the figures for the pKi in data set [4], in data set [3] and in data set [5] were 3.80, 5.00 and 4.00, respectively.
Take `O=C(O)C(=O)Nc1sc2c(c1C(=O)O)CCN(Cc1cccnc1)C2`: the pKi in data set [2] is 4.92; in [3], 6.05.
Take `Cc1csc(C(=O)O)c1NC(=O)C(=O)O`: the negative-log Ki (pKi) in data set [4] is 2.70; in [3], 2.70; in data set [5], below 2.70.
As to `O=C(O)C(=O)Nc1cc(-c2cccc([N+](=O)[O-])c2)sc1C(=O)O`, the pKi is 3.78 in data set [4], 5.33 in data set [3] and 3.15 in data set [5].
As to `CC(C)Cc1ccc(-c2cc(NC(=O)C(=O)O)c(C(=O)O)s2)cc1`, the pKi in data set [4] is 4.30; in data set [3], 4.89; in data set [5], 4.00.
Taken in the same sequence, the figures for `O=C(O)C(=O)Nc1ccsc1C(=O)O` were 2.70, 4.43 and below 2.70.
For the compound `COc1ccc(-c2cc(NC(=O)C(=O)O)c(C(=O)O)s2)cc1`, the negative-log Ki (pKi) is 5.05 in data set [3] and 3.82 in data set [5].
For the compound `O=C(O)C(=O)Nc1ccc(I)cc1C(=O)O`, the pKi in data set [4] is 3.38; in data set [6] it was 4.85; in data set [5] it was 4.05.
As to `CN(C(=O)C(=O)O)c1ccccc1C(=O)O`, the pKi in [4] was below 2.70; in data set [3] it was 2.96; in data set [5], below 2.70.
Regarding `Cc1cccc(NC(=O)C(=O)O)c1C(=O)O`, the pKi is below 2.70 in [4], 2.77 in [3] and below 2.70 in [5].
As to `O=C(O)C(=O)Nc1cc(-c2ccc(O)cc2)sc1C(=O)O`, the values for the negative logarithm of the Ki (pKi) in data set [3] and in data set [5] were 5.35 and 3.68, respectively.
Turning to `O=C(O)C(=O)Nc1ccc2cc[nH]c2c1C(=O)O`, the negative-log Ki (pKi) in data set [4] is 3.26; in data set [3], 4.74; in data set [5] it was 3.10.
Regarding `O=C(O)C(=O)Nc1sc2c(c1C(=O)O)CCN(CCc1ccsc1)C2`, the values for the pKi in data set [1] and in [2] were 4.92 and 5.05, respectively.
`O=C(O)C(=O)Nc1cc2[nH]ccc2cc1C(=O)O`: the pKi was 3.35 in [4], 5.10 in [3] and 3.74 in data set [5].
As for `O=C(O)C(=O)Nc1sc2c(c1C(=O)O)CCN(CCc1ccncc1)C2`, the negative-log Ki (pKi) in data set [1] was 4.89; in data set [2], 5.06.
For the compound `O=C(O)C(=O)Nc1sccc1C(=O)O`, the negative logarithm of the Ki (pKi) was below 2.70 in [4] and 3.97 in [3].
Consider `O=C(O)C(=O)Nc1sc2c(c1C(=O)O)CCS(=O)(=O)C2`, for which the pKi in [3] is 5.21; in data set [5], 3.49.
Taken in the same sequence, the figures for `O=C(O)C(=O)Nc1cc(-c2ccc(OCc3ccccc3)cc2)sc1C(=O)O` were 4.80 and 4.19.
`O=C(O)C(=O)Nc1sc2c(c1C(=O)O)CCN(CCc1ccccc1OCc1ccccc1)C2`: the pKi in [1] is 4.77; in data set [2], 4.80.
Take `O=C(O)C(=O)Nc1ccc(-c2ccccc2)cc1C(=O)O`: the results for the pKi in data set [4], in data set [3] and in data set [5] were 3.15, 4.85 and 3.55, respectively.
Regarding `COc1ccc(-c2cc(NC(=O)C(=O)O)c(C(=O)O)s2)cc1OC`, the pKi in [3] is 4.60; in data set [5] it was 3.01.
Take `O=C(O)C(=O)Nc1cc(-c2ccc(F)cc2)sc1C(=O)O`: the negative-log Ki (pKi) in data set [4] was 3.96; in [3], 5.10; in data set [5], 3.68.
Take `O=C(O)C(=O)Nc1sc2c(c1C(=O)O)CCN(CCCc1ccccc1)C2`: the values for the pKi in [1] and in data set [2] were 4.92 and 5.14, respectively.

What is called pKi is −log10 of the Ki, conventionally taken in molar units. By half-life is commonly meant the time in which the quantity being followed falls by half. Read a low half-life as rapid decline. What is called clearance is a measure of how efficiently the substance is removed, as volume per time. A higher clearance goes with a high capacity for elimination.
